In ChEMBL document CHEMBL4619807, “Exploration of Alternative Scaffolds for P2Y14 Receptor Antagonists Containing a Biaryl Core” (J Med Chem, 2020):
pEC50, pIC50, pKi: −log10 of the molar value. ≈ marks a conversion by molar mass, not a printed value. Each block holds one compound with its values, some of them ahead of it. Calls of active or inactive are those of the source. No cut-off for these calls is given here.

Key:
[1] = test system: Mus musculus; experiment: Antiasthmatic activity in Aspergillus oryzae protease-mediated C57BL/6J mouse model of allergic asthma assessed as reduction in eosinophil infiltration in bronchoalveolar lavage fluid at 10 mg/kg, ip dosed 30 mins before OVA aerosol challenge and measured 2 days post-challenge by cell differential count assay; assay type: functional, organism-based
[2] = target: Delta-type opioid receptor (Homo sapiens, UniProt P41143); experiment: Binding affinity to DOR (unknown origin)
Delta-type opioid receptor, sequence (P41143 whole entry): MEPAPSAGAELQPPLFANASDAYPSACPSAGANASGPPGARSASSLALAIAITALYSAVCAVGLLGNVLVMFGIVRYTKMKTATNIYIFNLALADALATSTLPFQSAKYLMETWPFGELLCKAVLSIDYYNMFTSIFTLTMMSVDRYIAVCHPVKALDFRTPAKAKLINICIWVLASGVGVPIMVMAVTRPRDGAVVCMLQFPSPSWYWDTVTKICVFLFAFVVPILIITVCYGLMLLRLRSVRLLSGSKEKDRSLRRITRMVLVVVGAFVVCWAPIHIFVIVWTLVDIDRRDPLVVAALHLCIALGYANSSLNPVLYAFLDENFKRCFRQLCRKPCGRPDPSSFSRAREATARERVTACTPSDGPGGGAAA

[3] = Unbound fraction in mouse plasma; assay type: ADME, cell-free
How it was run: (§1)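 Plasma protein binding measured at 10 μM compound in human and mouse plasma, expressed as percent unbound (mean ± SD). Verapamil and warfarin were positive controls.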

[4] = target: T1, Cannabinoid receptor 1 (Homo sapiens, UniProt P21554); experiment: Agonist activity at CB1 receptor (unknown origin)
T1 sequence (P21554 whole entry): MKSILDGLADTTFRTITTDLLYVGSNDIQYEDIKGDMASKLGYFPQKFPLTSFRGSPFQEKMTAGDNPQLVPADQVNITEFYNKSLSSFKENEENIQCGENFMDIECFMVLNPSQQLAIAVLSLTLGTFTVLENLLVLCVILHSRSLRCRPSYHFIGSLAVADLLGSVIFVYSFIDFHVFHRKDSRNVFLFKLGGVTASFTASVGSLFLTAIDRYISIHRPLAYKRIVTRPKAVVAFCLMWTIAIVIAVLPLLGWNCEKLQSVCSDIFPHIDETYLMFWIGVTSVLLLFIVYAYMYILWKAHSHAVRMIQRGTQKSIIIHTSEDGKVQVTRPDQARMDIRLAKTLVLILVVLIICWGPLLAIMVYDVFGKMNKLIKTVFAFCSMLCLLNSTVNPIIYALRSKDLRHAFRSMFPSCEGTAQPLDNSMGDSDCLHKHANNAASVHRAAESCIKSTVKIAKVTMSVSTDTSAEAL
How it was run: (§2)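 Tested through the Psychoactive Drug Screening Program as functional agonist and antagonist at CB1 and CB2 cannabinoid receptors, with an upper test concentration of 10 μM.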

[5] = target: T2, Cannabinoid receptor 2 (Homo sapiens, UniProt P34972); experiment: Antagonist activity at CB2 receptor (unknown origin); how it was run: as §2
T2 sequence (P34972 whole entry): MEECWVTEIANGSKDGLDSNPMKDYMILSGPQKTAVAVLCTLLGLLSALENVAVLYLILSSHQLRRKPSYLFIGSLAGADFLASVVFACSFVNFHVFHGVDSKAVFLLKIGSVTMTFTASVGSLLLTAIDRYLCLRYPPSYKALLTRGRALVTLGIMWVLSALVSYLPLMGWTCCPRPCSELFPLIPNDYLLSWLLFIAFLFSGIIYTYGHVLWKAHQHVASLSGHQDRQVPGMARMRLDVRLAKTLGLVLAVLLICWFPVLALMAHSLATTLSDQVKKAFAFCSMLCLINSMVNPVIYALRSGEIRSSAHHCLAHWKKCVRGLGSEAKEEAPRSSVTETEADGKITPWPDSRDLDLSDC

[6] = target: T2, Cannabinoid receptor 2; experiment: Agonist activity at CB2 receptor (unknown origin); how it was run: as §2
[7] = Unbound fraction in human plasma; assay type: ADME, cell-free; how it was run: as §1
[8] = target: T1, Cannabinoid receptor 1; experiment: Antagonist activity at CB1 receptor (unknown origin); how it was run: as §2
[9] = Aqueous solubility at pH 7.4 by pION method; assay type: physicochemical
How it was run: (§3)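 Equilibrium aqueous solubility measured by the pION method at pH 4.0 and at pH 7.4, in μg/mL; mean ± SD.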

[10] = Aqueous solubility at pH 4 by pION method; assay type: physicochemical; how it was run: as §3
[11] = target: T3, P2Y purinoceptor 14 (Homo sapiens, UniProt Q15391); experiment: Inhibition of MRS4174 binding to human P2Y14R expressed in CHO cells pre-incubated for 30 mins before MRS4174 addition and further incubated for 30 mins at pH 7.4 by flow cytomtery based competitive fluorescence assay; assay type: cell-based
T3 sequence (Q15391 whole entry): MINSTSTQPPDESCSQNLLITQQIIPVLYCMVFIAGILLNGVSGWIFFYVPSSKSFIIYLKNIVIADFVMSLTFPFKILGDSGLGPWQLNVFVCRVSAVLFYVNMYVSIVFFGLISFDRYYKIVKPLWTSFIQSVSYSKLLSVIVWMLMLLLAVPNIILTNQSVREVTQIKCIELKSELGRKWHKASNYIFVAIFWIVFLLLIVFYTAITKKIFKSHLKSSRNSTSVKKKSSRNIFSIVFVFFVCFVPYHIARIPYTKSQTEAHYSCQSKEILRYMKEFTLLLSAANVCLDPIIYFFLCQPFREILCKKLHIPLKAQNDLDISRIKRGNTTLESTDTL

[12] = target: T4, P2Y purinoceptor 14 (Mus musculus, UniProt Q9ESG6); experiment: Inhibition of MRS4174 binding to mouse P2Y14R expressed in HEK293 cells pre-incubated for 30 mins before MRS4174 addition and further incubated for 30 mins by flow cytomtery based competitive fluorescence assay; assay type: cell-based
T4 sequence (Q9ESG6 whole entry): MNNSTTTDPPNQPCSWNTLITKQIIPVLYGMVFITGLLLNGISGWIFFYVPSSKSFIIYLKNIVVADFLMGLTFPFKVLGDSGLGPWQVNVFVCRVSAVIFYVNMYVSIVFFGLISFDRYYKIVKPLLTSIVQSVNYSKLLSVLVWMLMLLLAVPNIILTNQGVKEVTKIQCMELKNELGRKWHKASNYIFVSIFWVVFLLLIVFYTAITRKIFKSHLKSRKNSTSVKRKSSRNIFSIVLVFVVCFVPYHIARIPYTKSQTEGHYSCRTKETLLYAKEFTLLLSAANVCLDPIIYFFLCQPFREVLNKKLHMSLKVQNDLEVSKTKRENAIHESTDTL
How it was run: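 Competitive whole-cell binding in HEK293 cells stably expressing N-terminally HA-tagged mouse P2Y14R, grown in a 24-well plate to 80–90% confluency. Antagonist given at 1 nM–100 μM in serum-containing EMEM for 30 min at 37 °C, then tracer added at 20 nM final for 30 min.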

[13] = Lipophilicity, change in Constant K of the compound by RP-HPLC analysis relative to PPTN; assay type: physicochemical
How it was run: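 Lipophilicity taken from reversed-phase HPLC retention time on a C18 column. Elution used a 20 min gradient of 10 to 100% acetonitrile in 10 mM triethylammonium acetate. Reported as Δk against the reference antagonist.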

[14] = Half life in mouse liver microsomes; assay type: ADME, Microsome
[15] = Half life in rat at 0.5 mg/kg, iv; assay type: ADME, organism-based; settings: in vivo
[16] = Stability in simulated intestinal fluid assessed as compound remaining level at 120 mins; assay type: physicochemical; settings: simulated gi fluid, 2 h
[17] = Bioavailability in rat at 1 to 10 mg/kg, ip; assay type: ADME, organism-based; settings: in vivo
How it was run: (§4)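 Rats dosed intraperitoneally at 1, 3 and 10 mg/kg and intravenously at 0.5 mg/kg. Solubilizing vehicle was aqueous DMSO. Plasma concentrations followed over time up to 12 h. Bioavailability derived from ip exposure relative to the iv dose.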

[18] = Plasma concentration in rat at 1 mg/kg, ip after 2 hrs; assay type: ADME, organism-based; how it was run: as §4
[19] = target: Cytochrome P450 2C19 (Homo sapiens, UniProt P33261); experiment: Inhibition of CYP2C19 (unknown origin); assay type: ADME
Cytochrome P450 2C19, sequence (P33261 whole entry): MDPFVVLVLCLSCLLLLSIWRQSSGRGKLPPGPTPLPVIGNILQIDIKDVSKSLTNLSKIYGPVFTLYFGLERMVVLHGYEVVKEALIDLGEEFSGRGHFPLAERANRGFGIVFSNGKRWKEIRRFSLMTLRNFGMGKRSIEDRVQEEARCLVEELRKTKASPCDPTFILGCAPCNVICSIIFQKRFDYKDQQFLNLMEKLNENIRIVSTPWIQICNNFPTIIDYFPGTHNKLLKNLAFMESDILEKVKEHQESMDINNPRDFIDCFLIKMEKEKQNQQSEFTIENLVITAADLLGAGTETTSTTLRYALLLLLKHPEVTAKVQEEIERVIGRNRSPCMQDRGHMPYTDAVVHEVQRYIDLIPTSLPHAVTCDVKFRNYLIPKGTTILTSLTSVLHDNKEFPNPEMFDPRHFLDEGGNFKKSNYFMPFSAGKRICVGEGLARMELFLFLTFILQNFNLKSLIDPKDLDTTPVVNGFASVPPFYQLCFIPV

[20] = Drug level in rat at 10 mg/kg, ip after 12 hrs; assay type: ADME, organism-based; settings: in vivo; how it was run: as §4
[21] = Permeability from apical to basolateral side in human Caco2 cells; assay type: ADME, cell-based; settings: caco-2
[22] = Half life in human liver microsomes; assay type: ADME, Microsome
[23] = Stability in rat plasma assessed as compound remaining level at 120 mins; assay type: ADME, cell-free; settings: 2 h
[24] = Half life in rat at 1 mg/kg, ip; assay type: ADME, organism-based; settings: in vivo
[25] = Stability in mouse plasma assessed as compound remaining level at 120 mins; assay type: ADME, cell-free; settings: 2 h
[26] = Cmax in rat at 10 mg/kg, ip after 3 to 4 hrs; assay type: ADME, organism-based; set-up: dose 10 mg/kg, route intraperitoneal; settings: in vivo; how it was run: as §4
[27] = Tmax in rat at 10 mg/kg, ip; assay type: ADME, organism-based; settings: in vivo; how it was run: as §4
[28] = Half life in rat liver microsomes; assay type: ADME, Microsome
[29] = target: Voltage-gated inwardly rectifying potassium channel KCNH2 (Homo sapiens, UniProt Q12809); experiment: Inhibition of human ERG
Voltage-gated inwardly rectifying potassium channel KCNH2, sequence (Q12809 whole entry): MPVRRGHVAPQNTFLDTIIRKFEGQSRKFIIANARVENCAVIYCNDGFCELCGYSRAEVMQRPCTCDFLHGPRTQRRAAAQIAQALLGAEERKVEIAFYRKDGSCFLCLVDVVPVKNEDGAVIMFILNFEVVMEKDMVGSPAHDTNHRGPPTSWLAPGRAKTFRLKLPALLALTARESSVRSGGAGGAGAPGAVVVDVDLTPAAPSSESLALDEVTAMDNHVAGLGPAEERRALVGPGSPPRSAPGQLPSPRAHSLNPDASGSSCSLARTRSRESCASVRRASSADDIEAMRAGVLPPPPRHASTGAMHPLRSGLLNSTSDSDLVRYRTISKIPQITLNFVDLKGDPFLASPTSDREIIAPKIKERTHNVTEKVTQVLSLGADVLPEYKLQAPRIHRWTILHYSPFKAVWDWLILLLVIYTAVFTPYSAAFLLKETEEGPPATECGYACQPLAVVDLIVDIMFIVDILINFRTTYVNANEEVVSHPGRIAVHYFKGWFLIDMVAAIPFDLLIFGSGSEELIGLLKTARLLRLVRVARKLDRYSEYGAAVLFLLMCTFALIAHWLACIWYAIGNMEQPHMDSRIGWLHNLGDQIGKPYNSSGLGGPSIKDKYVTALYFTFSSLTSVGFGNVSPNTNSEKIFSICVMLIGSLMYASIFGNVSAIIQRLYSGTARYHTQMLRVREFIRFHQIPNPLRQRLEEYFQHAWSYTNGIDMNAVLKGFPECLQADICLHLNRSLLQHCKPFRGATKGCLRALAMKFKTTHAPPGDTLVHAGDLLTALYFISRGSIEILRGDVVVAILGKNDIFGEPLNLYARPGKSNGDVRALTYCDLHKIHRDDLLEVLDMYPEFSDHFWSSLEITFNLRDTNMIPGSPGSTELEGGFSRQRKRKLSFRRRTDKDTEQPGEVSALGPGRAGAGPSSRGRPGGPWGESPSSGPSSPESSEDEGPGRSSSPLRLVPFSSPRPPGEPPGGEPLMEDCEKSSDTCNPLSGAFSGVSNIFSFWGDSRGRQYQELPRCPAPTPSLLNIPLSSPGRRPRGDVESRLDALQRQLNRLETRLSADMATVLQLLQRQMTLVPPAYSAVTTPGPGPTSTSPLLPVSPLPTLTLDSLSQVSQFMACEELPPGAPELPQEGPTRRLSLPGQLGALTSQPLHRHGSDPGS

[30] = target: Cytochrome P450 2C9 (Homo sapiens, UniProt P11712); experiment: Inhibition of CYP2C9 (unknown origin); assay type: ADME
Cytochrome P450 2C9, sequence (P11712 whole entry): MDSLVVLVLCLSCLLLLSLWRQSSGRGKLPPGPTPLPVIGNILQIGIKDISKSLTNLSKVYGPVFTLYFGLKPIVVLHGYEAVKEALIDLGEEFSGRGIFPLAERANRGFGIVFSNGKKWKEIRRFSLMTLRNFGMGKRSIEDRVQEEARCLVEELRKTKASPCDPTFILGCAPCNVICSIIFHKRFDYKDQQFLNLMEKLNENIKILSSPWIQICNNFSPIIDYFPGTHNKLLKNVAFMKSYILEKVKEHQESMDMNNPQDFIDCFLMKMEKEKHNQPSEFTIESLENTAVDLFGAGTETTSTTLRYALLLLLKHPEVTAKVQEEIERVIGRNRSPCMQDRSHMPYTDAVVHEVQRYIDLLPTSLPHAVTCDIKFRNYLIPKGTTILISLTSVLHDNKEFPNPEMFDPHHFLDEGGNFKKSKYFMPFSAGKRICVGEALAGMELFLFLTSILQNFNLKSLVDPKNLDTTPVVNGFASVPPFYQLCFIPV

[31] = Plasma concentration in rat at 1 mg/kg, ip after 4 hrs; assay type: ADME, organism-based; how it was run: as §4
[32] = Stability in simulated gastric fluid assessed as compound remaining level at 120 mins; assay type: physicochemical; settings: simulated gi fluid, 2 h
[33] = test system: HepG2; experiment: Toxicity in human HepG2 cells; assay type: cell-based
[34] = target: Cytochrome P450 2D6 (Homo sapiens, UniProt P10635); experiment: Inhibition of CYP2D6 (unknown origin); assay type: ADME
Cytochrome P450 2D6, sequence (P10635 whole entry): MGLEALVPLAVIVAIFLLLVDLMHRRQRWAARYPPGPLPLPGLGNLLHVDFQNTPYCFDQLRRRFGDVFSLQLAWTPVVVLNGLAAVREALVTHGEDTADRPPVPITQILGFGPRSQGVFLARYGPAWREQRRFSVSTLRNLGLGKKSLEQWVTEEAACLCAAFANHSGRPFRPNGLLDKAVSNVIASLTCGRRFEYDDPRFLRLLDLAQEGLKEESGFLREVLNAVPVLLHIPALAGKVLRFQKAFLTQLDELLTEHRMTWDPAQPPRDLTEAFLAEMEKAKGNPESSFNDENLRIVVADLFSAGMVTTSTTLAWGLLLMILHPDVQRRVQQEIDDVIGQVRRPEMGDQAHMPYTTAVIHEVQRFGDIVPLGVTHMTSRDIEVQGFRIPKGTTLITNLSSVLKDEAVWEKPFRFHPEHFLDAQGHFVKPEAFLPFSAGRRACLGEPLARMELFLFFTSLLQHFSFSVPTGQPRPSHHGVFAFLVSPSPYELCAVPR

[35] = Stability in human plasma assessed as compound remaining level at 120 mins; assay type: ADME, cell-free; settings: 2 h
[36] = target: 5-hydroxytryptamine receptor 1D (Homo sapiens, UniProt P28221); experiment: Binding affinity to 5HT1D receptor (unknown origin)
5-hydroxytryptamine receptor 1D, sequence (P28221 whole entry): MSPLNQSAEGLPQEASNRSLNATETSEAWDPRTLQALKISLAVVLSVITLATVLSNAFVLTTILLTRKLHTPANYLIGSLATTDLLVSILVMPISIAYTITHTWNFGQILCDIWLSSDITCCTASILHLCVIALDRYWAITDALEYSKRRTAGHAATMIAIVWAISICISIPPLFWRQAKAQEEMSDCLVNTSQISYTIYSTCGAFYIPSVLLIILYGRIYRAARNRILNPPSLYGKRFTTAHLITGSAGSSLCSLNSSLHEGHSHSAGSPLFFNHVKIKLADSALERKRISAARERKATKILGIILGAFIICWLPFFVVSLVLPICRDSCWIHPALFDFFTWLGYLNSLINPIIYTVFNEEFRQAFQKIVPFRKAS

Structure (SMILES): C#CCCCCN1CCC(c2ccc(-c3cc(C(=O)O)cc4cc(-c5ccc(C(F)(F)F)cc5)ccc34)cc2)CC1
Activity [1]: Active

pKi [2]: 5.42
Fu [3]: 1.33%
pEC50 [4]: < 5.00
pEC50 [5]: < 5.00
pEC50 [6]: < 5.00
Fu [7]: 1.25%
pEC50 [8]: < 5.00
Structure (SMILES): O=C(O)c1cc(-c2ccc(C3CCNCC3)cc2)cc(-c2cn(-c3ccc(C(F)(F)F)cc3)nn2)c1
Activity [1]: Active

Structure (SMILES): O=C(O)c1cc(-c2ccc(C3CCNCC3)cc2)c2ccc(-c3ccc(C(F)(F)F)cc3)cc2c1 [PPTN]
pEC50 [4]: < 5.00
pEC50 [5]: < 5.00
pEC50 [6]: < 5.00
Activity [1]: Active
solubility ([9]; buffer): 0.36 µg/mL (≈ 0.757 µM)
pEC50 [8]: < 5.00
solubility ([10]; buffer): 1.1 µg/mL (≈ 2.31 µM)

Structure (SMILES): C[N+]12CCC(c3ccc(-c4cc(C(=O)O)cc5cc(-c6ccc(C(F)(F)F)cc6)ccc45)cc3)(CC1)CC2
pIC50 [11]: 7.42
Fu [3]: 0.94%
pIC50 [12]: 7.25
fold change (FC) [13]: 0.24
Fu [7]: 1.13%
solubility ([9]; buffer): 1.72 µg/mL
solubility ([10]; buffer): 2.24 µg/mL

Structure (SMILES): O=C(O)c1cc(-c2ccc(C34CCN(CC3)CC4)cc2)cc(-n2cc(-c3ccc(C(F)(F)F)cc3)nn2)c1
t1/2 [14]: 5.18 h
pIC50 [11]: 6.98
half-life [15]: 0.72 h
Stability [16]: 102%
bioavailability [17]: 100%
concentration at 2 h [18]: 206 nM
pIC50 [19]: < 4.52
Drug uptake [20]: 200 to 400 ng/kg
Papp [21]: 0.09 ×10⁻⁶ cm/s
pIC50 [12]: 6.07
t1/2 [22]: 3.2 h
fold change (FC) [13]: -0.09
Stability [23]: 89.4%
half-life [24]: 4.6 h
Stability [25]: 79.5%
Cmax [26]: 900 ng/mL
Tmax [27]: 3 to 4 h
t1/2 [28]: 1.8 h
pIC50 [29]: 4.77
pIC50 [30]: < 4.52
solubility ([9]; aqueous, read-out: solubility): 0.1 to 1.1 µg/mL (≈ 0.193 to 2.12 µM)
concentration at 4 h [31]: 163 nM
Stability [32]: 106%
pIC50 [33]: < 4.70
pIC50 [34]: < 4.52
solubility ([10]; aqueous, read-out: solubility): 2.8 to 14.5 µg/mL (≈ 5.4 to 27.9 µM)
Stability [35]: 86.8%

Fu [3]: 0.83%
pKi [36]: 5.36
Structure (SMILES): NCCCNC(=O)c1ccc(-c2cc(C(=O)O)cc(-n3cc(-c4ccc(C(F)(F)F)cc4)nn3)c2)s1
Activity [1]: Active

pIC50 [11]: < 4.00
Structure (SMILES): O=C(O)c1[nH]c(-c2ccc(C3=CCNCC3)cc2)cc1-n1cc(-c2ccc(C(F)(F)F)cc2)nn1

pIC50 [11]: < 4.00
Structure (SMILES): NC(=O)c1cc(-c2ccc(C3CCNCC3)cc2)cc(-n2cc(-c3ccc(C(F)(F)F)cc3)nn2)c1
